Laboratory results published in ChEMBL document CHEMBL4311941, “Development of Multifunctional Histone Deacetylase 6 Degraders with Potent Antimyeloma Activity” (J Med Chem, 2019).
The source made the active and inactive calls. The calls are words filed in the database; no cut-off is given here.

What was measured:
MM1.S = assay: Antiproliferative activity against human MM1S cells assessed as reduction in cell viability measured after 72 hrs by resazurin dye based assay relative to control; type: functional
Outline: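 MM1S cells seeded at 1 × 10^4 per well, left overnight, then given compound or DMSO vehicle (added as 5× dosing medium) for 72 h at 37 °C, 5% CO2. Resazurin added (10× solution, 1 mg/mL), then incubated overnight at 37 °C. OD read at 570 and 600 nm. Viability is relative to vehicle, n = 3. Curves fitted as [inhibitor] vs response (three parameters); test range 0.3 nM–3 μM.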

[1] = target: Protein cereblon/Histone deacetylase 3 (Homo sapiens) (UniProt O15379+Q96SW2); assay: Protac activity at CRBN/HDAC3 in human MM1S cells assessed as HDAC3 degradation measured after 6 hrs by Western blot analysis; type: cell-based
Protein cereblon/Histone deacetylase 3 (Homo sapiens), sequence (O15379 whole entry, looked up): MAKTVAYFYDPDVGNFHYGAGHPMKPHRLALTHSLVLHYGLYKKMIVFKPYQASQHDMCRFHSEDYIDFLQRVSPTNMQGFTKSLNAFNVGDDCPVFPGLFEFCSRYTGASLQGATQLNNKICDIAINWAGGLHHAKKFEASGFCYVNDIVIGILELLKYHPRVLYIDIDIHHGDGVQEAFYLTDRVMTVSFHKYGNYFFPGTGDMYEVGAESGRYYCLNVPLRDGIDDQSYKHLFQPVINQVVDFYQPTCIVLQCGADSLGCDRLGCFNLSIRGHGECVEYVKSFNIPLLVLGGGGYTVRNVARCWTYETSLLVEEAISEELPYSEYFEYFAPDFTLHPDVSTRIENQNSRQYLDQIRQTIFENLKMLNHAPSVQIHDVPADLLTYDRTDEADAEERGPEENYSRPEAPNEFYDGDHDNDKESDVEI
Protein cereblon/Histone deacetylase 3 (Homo sapiens), sequence (Q96SW2 whole entry, looked up): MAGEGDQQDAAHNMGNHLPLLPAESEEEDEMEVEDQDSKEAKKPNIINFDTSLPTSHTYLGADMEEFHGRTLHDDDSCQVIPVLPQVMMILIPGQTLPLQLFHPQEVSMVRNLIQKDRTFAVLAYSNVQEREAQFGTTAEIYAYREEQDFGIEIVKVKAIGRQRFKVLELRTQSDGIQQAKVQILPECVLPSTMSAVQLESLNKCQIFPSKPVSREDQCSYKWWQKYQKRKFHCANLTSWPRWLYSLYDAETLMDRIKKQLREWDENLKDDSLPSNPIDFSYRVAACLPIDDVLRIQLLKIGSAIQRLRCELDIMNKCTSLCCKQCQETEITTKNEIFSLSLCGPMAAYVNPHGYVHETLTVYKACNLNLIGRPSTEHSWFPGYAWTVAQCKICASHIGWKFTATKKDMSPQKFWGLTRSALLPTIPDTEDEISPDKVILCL

[2] = target: Cereblon/Ikaros (Homo sapiens) (UniProt Q96SW2+Q13422); assay: Protac activity at CRBN/IKZF1 in human MM1S cells assessed as IKZF1 degradation at 100 nM measured after 6 hrs in presence of E3 ligase ligand pomalidomide by Western blot analysis; type: cell-based
[3] = target: Protein cereblon/Zinc finger protein Aiolos (Homo sapiens) (UniProt Q96SW2+Q9UKT9); assay: Protac activity at CRBN/IKZF3 in human MM1S cells assessed as IKZF3 degradation at 100 nM incubated for 6 hrs followed by compound washout and measured after 12 hrs by Western blot analysis; type: cell-based
Protein cereblon/Zinc finger protein Aiolos (Homo sapiens), sequence (Q96SW2 whole entry, looked up): as above
Protein cereblon/Zinc finger protein Aiolos (Homo sapiens), sequence (Q9UKT9 whole entry, looked up): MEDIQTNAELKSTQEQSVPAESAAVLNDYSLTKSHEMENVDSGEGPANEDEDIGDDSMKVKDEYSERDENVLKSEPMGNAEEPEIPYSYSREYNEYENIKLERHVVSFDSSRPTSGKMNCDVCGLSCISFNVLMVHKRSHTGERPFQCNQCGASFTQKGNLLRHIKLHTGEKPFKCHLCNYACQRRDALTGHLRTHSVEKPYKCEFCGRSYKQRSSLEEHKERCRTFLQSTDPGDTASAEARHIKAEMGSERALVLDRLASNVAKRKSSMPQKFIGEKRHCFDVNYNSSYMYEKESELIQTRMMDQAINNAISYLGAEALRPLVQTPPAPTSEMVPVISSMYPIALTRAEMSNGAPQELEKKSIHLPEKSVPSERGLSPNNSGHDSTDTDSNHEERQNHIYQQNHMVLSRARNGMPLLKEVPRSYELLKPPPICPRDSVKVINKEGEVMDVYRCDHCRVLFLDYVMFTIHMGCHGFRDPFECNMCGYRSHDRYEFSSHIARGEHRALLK
Outline: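 MM1S cells treated with 100 nM degrader for 6 h, then washed with PBS to remove compound. IKZF3 followed by immunoblot over up to 48 h after washout: RIPA lysate, SDS-PAGE, PVDF transfer, HRP secondary antibody and ECL imaging.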

Histone deacetylase 4 = Histone deacetylase 4 (Homo sapiens, UniProt P56524); assay: Inhibition of human N-terminal tagged human HDAC4 expressed in HEK293T/17 using Boc-[TFA-Lys]-AMC as substrate preincubated for 10 mins followed by substrate addition and measured after 60 mins by fluorescence assay
Histone deacetylase 4, sequence (P56524 whole entry): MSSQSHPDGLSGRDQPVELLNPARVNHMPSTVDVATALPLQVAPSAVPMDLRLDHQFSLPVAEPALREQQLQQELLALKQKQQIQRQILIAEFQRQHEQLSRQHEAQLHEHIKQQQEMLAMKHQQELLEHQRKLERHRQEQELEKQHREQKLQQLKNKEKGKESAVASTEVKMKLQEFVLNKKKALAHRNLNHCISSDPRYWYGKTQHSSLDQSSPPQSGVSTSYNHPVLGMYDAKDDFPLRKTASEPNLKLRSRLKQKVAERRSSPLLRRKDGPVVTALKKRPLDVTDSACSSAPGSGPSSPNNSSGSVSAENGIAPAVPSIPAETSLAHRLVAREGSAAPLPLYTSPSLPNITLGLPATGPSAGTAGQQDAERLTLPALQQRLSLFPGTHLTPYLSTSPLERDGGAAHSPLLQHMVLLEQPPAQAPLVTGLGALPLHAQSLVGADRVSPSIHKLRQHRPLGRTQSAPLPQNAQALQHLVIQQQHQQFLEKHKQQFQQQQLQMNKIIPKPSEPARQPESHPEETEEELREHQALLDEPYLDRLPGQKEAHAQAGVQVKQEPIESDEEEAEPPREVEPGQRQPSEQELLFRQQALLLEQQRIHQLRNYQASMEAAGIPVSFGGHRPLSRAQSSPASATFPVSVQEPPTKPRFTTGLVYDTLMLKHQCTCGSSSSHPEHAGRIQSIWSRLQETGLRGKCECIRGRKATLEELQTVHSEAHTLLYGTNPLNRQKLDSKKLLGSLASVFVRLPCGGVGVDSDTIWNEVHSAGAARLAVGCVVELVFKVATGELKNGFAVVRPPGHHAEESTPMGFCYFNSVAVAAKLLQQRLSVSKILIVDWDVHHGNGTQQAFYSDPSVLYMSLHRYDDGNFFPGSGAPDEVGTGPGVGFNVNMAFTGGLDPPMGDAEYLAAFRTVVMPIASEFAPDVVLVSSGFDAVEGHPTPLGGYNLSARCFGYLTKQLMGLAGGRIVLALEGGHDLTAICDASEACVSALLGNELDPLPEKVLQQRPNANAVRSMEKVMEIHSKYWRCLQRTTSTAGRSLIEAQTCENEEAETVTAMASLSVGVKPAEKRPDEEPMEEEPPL

Histone deacetylase 7 = target: T1, Histone deacetylase 7 (Homo sapiens, UniProt Q8WUI4); assay: Inhibition of human N-terminal tagged human HDAC7 expressed in HEK293T/17 using Boc-[TFA-Lys]-AMC as substrate preincubated for 10 mins followed by substrate addition and measured after 60 mins by fluorescence assay
T1 sequence (Q8WUI4 whole entry): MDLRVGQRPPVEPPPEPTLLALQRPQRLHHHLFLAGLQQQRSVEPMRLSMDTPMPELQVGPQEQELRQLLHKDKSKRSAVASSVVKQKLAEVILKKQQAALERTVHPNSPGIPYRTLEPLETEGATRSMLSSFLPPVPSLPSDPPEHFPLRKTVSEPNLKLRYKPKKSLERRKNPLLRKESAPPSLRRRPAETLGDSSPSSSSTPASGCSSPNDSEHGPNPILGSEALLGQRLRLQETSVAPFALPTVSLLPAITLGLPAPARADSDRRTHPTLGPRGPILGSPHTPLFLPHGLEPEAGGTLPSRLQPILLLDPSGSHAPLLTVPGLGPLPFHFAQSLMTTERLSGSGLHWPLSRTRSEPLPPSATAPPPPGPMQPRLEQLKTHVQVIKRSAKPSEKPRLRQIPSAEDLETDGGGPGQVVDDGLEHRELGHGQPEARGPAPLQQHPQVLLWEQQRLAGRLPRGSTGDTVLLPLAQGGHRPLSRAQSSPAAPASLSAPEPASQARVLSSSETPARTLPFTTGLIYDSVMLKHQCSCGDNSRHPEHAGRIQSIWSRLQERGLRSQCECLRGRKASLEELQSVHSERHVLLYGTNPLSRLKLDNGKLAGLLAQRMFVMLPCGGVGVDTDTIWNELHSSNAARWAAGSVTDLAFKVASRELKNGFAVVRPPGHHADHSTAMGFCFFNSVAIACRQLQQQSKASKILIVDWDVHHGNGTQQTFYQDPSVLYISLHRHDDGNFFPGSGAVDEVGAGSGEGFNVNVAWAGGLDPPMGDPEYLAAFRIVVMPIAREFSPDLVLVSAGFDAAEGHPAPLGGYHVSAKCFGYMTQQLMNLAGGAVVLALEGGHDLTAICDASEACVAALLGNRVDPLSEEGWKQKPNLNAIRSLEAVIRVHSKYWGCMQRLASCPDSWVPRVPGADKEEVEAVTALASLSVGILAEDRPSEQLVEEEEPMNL

With `CCCCN(Cc1ccc(C(=O)NO)cc1)C(=O)Nc1ccc(OCCCCCn2cc(CNc3cccc4c3C(=O)N(C3CCC(=O)NC3=O)C4=O)nn2)cc1` (stereo unspecified) the Imax (MM1.S) was 63.1%, the Activity [1] was “inactive” and the Activity [2] was “Active”. For the same compound, the Activity [3] was “inactive”, the IC50 (Histone deacetylase 4) was 0.3 to 30 µM and the IC50 (Histone deacetylase 7) was 0.3 to 30 µM.
